Measured values: the RNAGym collection of RNA variant scans (doi:10.1126/science.aae0568)
This sample holds only a part of the variants without activity.

B1: tRNA (parent)
chain: GUUCCGUUGGCGUAAUGGUAACGCGUCUCCCUCCUAAGGAGAAGACUGCGGGUUCGAGUCCCGUACGGAACG

Variants of: B1
Test: yeast fitness relative to wild type (ratio to wild type); higher = fitter; tRNA-Arg(CCU), competitive growth, 37 C, YPD
In short: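 For this measurement, the tRNA-Arg(CCU) gene was varied by chemical synthesis at a 3% per-site mutation rate across 69 sites, and each variant was placed at the native genomic locus in Saccharomyces cerevisiae. The pooled strains went through a 24-hour competition in YPD at 37°C in six parallel replicates, with amplicons from start and end populations read by 100-nucleotide paired-end sequencing. Darwinian fitness relative to wild type followed from the change in each genotype's frequency. Genotypes needed ≥ 100 starting reads, and estimates < 0.5 were set to 0.5.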
GUUCCGUUGGCGUAAUGGUAACGCAUCUCCUUCCUAAGGAUAAGACUGCGGGUUCGAGUCCCGUACGGAACG [G25A C31U G41U] gave a yeast fitness of 0.739. In the case of GUCCCGUUGCCGUAAUGGUAACGCGUCUCCCUCUUAAGGAGAAGACUGCGGGUUCGAGUCCCGUACGGAACG [U3C G10C C34U], the yeast fitness is reported as 0.586. Work on GUUCCGUUGGCGCAAUGGUAACGCGUCUCCCUCCUAAGGAGAAGACUGCGGGUUCGAGUCCCGUACGGUACG [U13C A69U] yielded a yeast fitness of 1.07. GUUCCGUAGGCGUAAUGGUAACCCGUCUCCCUCCUAAGGAGAAGACUGCGCGUUCGAGUCCGGUACGGAACG [U8A G23C G51C C62G] gave a yeast fitness of 0.727. GUUCCGUUGGCGUAAUGGUUAGGCGUCUCCCUCCUAAGGGGAAGACUGCGGGUUCGAGUCCCGUAUGGAACG [A20U C22G A40G C66U] gave a yeast fitness of no more than 0.5. In the case of GUUCCGUUGGCGUAAUGGUAACGCGUCUCCCUCCUAAGGGGAAGACUGCGGGUUCGAGUCCCGUGCGGAACG [A40G A65G], the yeast fitness is reported as 0.984. For GUUCCGUUGGCGUAAUGGUAACGCGUCUCCCUCCUAAGGAGAAGACUGCUGGUUCGAGUCCCGUACGCAACG [G50U G68C], the yeast fitness was 0.804. In the case of GUUCCGUGGGCGUAAUGGUAACGCGUCUCCCUCCUAAGGAGAAGACUGCGGGUUCGAUUCCCGUGCAGAACG [U8G G58U A65G G67A], the yeast fitness is reported as 0.547. With GUUCCGUUGGCGUAGUGGUUACGCGUCUCCCUCAUAAGGAGAAGACUGCGGGUUCGAGUACCGUACGGACCG [A15G A20U C34A C60A A70C] the yeast fitness was no more than 0.5. With GUUCCGUUGGCGUAAUGGUAACGCGUCUCCCUCCUAAGGAGAAGACUCCGGGUUCGAGUCCCGUACCGAUCG [G48C G67C A70U] the yeast fitness was 0.53. Work on GUUCCGUUGGCGUAAUGGUAAGGCGUCUCCCCCCUAAGGAGAAGACCGCGGGGUCGAGUCCCGUACGGAACG [C22G U32C U47C U53G] yielded a yeast fitness of no more than 0.5. GUUCGGUUGGCGUAAUGGUAAAGCGCCUCCCUGCUAAGGAGAAGACUGCGGGUUCGAGUCCCGUACGGAACG [C5G C22A U26C C33G] gave a yeast fitness of 0.564. For GUUCAGUUGGCGUAAUGGUAACGCGUCUCCGUCCUAAGGAGAAGACUGCGGGUUCGAGUCCCGUACGGAACG [C5A C31G], the yeast fitness was 0.889. In the case of GUUCCGUUGGCGUAAUGGAAACGCGUCUCCCUCCUAAGGAGAAGACUGCGGGUUUGAGUCCCGUACGGAACG [U19A C55U], the yeast fitness is reported as 0.694. Work on GUUCCGUUAGCGUAAUGGUAACGCGUCUCCCUGCUAAGGAGAAAACUGGGGGUUCGAGUCCCGUACGGAACG [G9A C33G G44A C49G] yielded a yeast fitness of 0.607. For GUUCCGUUGACGUAAUAGAAACGCGUCUUCCUCCUAAGGAGAAGACUGCGGGUUCGAGUCCCGUAUGGAACG [G10A G17A U19A C29U C66U], the yeast fitness was no more than 0.5. In the case of GUUCCGGUGGCGUAAUGGUAACGCGUCUCCCUCCUAAGGAGAAGACUGGGGGUUCGAGUCCCGUACGGAACG [U7G C49G], the yeast fitness is reported as 0.729. In the case of GUUCCGUUGGGGUAUUGGUAACGGGUCUCCCUCCUAAGGGGAAGACUGCGGGUUCGAGUCCUGUACGGACCG [C11G A15U C24G A40G C62U A70C], the yeast fitness is reported as 0.614. For GUUCCGUUGGCGUAAUGGUAAGGCGUCUCCCUCCUAAGGAGAAGACUGCGGGUUCGACUCACGUACGGUACG [C22G G58C C61A A69U], the yeast fitness was no more than 0.5. Work on GUUCCGUUGGGGUAAUGGUAACGCGACUCUCUCCUAAGGAGAAGACUACGGGUAGGAGUCCCGUUCGGAACG [C11G U26A C30U G48A U54A C55G A65U] yielded a yeast fitness of 0.664. For GUUCCCUCGGCGUAAUGGUAACGCGUCUCCCUCCUAAGGACAAGACUGCGCGUUCGAGUCCCGUACGGAACG [G6C U8C G41C G51C], the yeast fitness was no more than 0.5. Variant GUUCCGUUGGCGAAAUGGUAACGCGUCUCCCUCCUAAGGAGAAGACUGCGGGUUCGAGUCGCGUACGCAACG [U13A C61G G68C] has a yeast fitness of no more than 0.5. Variant GUUCCGUUGGCGUAAUGGUAACGCGUCUCCGUCCUAAGGAGAAGACUGCGGGCGCGAGUCCCGUACGGAACG [C31G U53C U54G] has a yeast fitness of no more than 0.5. With GAUCCGUUGGCGUAAUGGUAACGCGUCUCCCUCCUAAGGAGACGACUGCGGGUUCGAGUCUCGUACGGAACG [U2A A43C C61U] the yeast fitness was 0.572. Variant GUUCCGUUGGCAUAAUGGUAACGCGUCUCCCUCCUAAGGCGAAGACUGCGGGUUCGACCCCCAUACGGAACG [G12A A40C G58C U59C G63A] has a yeast fitness of no more than 0.5. In the case of GUUCCGUUGGCGUAAUGGUAACGCGUCUCCCUCCUAAGGAGAAGACAGCGGCUUCGAGUCCCGUACGGAACG [U47A G52C], the yeast fitness is reported as 0.581. With GUUCAGUUGGGGUAAUGGUAACGCGUCUCCCUCCUAAGGAGAAGACUGCGAGUUCGAGUCCUGUACGGAACG [C5A C11G G51A C62U] the yeast fitness was no more than 0.5. GUAGCGUAGGCGUAAUGGUAACGCGUCUCCCUCCUAAGGAGAAGACUGGGGGUUCGAGUCCCGUACGGAACG [U3A C4G U8A C49G] gave a yeast fitness of no more than 0.5. Variant GUUCCGUUGGCGUAAUGGUUACGCAUGUCCCUCCUAAGGAGAAGACUGCGGGUUCGAGUCCCGUACAGAACG [A20U G25A C27G G67A] has a yeast fitness of 0.542. Variant GUUCCGUUGGCGUAAUGGUAACGGGUCUACCUCCUAAGGAGAUGACUGCGGGUUCGGGUCCCGUACGCAACG [C24G C29A A43U A57G G68C] has a yeast fitness of no more than 0.5. Variant GUUCGGUUGGCGUAAUGGUAACGCGUCUCCCACCUAAGGAGAAGACUCCGGGUUCGAGUCCUGUACGGAACG [C5G U32A G48C C62U] has a yeast fitness of no more than 0.5. For GUUACGUUGGCGUAAUGGUGACGCGUCUCCCUCGUAAGGAGAAGACUGCGGGUUCGAGUCCCGUAUGGAACG [C4A A20G C34G C66U], the yeast fitness was no more than 0.5. With GUUCCGACGGCGUAAUAGUAACGCGUGUUCCUCCUAAGGAGACGACUGCGGAUUCGAGUCCCGUACGGAACG [U7A U8C G17A C27G C29U A43C G52A] the yeast fitness was no more than 0.5. GUUCCGUUGGCGUCAUGGUCACGCGUCUCCCUCAUAAGGAGUAGACUGCGGGUUCGAGUCCCGUACGGAACG [A14C A20C C34A A42U] showed a yeast fitness of no more than 0.5. Variant GUACCGUUGGCGUAGUGGUAACGCGUCCCCCUCCUAAGGAGAAGACUGCGGGUUCGAGUACCGUACGGAACG [U3A A15G U28C C60A] has a yeast fitness of 0.522. GUUCCGUUGGCGUAAUGGUAACGCGUCUACCUCGUAAGGAGAAGACUGCGGGUUCGAGUCCCGUACGGAACG [C29A C34G] gave a yeast fitness of no more than 0.5. In the case of GUUUCGUUGAGGUAAUGGUGACGCGUGUUCCUCCUAAGGAGAAGACUGCGGGUUCGAGUCCCGUUCGGAACG [C4U G10A C11G A20G C27G C29U A65U], the yeast fitness is reported as no more than 0.5. For GUUCCAUAGGCGUAAUGGUAAGGCGUCUCCCUCCUAAGGAGAAGACAGCGGGUUCGAGUCCCGUACGGACCG [G6A U8A C22G U47A A70C], the yeast fitness was no more than 0.5.
